Screening data deposited in PubChem by several laboratories.
Only some compounds are listed: those with a hit (about 4% of all), similar ones and a draw of the others.
TAAR1 antagonist: antagonists of human TAAR1; Q96RJ0; CHO RD-HGA16 TAAR1, Fluo-8 calcium fluorescence, antagonist; inhibition, % at 3 µM; 360,000 compounds, 1.5% hits;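 active = inhibition above a per-plate cutoff, the mean inhibition of test compounds on that plate plus 3 SD, cut at about 49% in these data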;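 note: 0% = DMSO plus EC80 beta-PEA response and 100% = DMSO alone without agonist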
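Test system: hTAAR1-expressing CHO RD-HGA16 cells, Gα16-coupled; Probe or stimulus: EC80 β-phenethylamine stimulus; Compound dosing: single nominal final test compound concentration of 3 µM; Timing: 140 s kinetic read after compound, 140 s after agonist; Signal: Fluo-8 calcium-sensitive fluorescence; Measure: % inhibition of agonist calcium response; Controls: DMSO and EC80 PEA controls.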
MPTP inh: inhibitors of mitochondrial permeability transition pore | isolated mouse mitochondria, Ca2+ swelling absorbance, 30 min | inhibition, % at 10 µM | 360,000 compounds, 1.4% hits;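 active = inhibition of 50% or more, scaled per plate between neutral and stimulator controls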;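 note: 0% = DMSO wells given calcium and 100% = 1 mM EGTA wells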
TAAR1 agonist: agonists of human TAAR1. CHO RD-HGA16 TAAR1, Fluo-8 calcium fluorescence; vehicle wells 0%, saturating PEA agonist 100%. activation, % at 3 µM. Q96RJ0. 360,000 compounds, 0.99% hits. AID 624467;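 active = activation above the mean activation of all test compounds in the run plus 3 SD, cut at about 38% in these data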
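System: CHO-derived RD-HGA16 cells with stable Gα16 and human TAAR1 / Times: 17-24 h plating, Fluo-8 75 min 37 °C, 30 min RT / Technique: calcium-sensitive Fluo-8 signal, excitation 470-495, emission 515-575 nm / Measure: % activation relative to PEA EC100 response / Benchmarks: DMSO and PEA EC100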
DAGLB inhibitor: blocks human DAGLB lipase activity | Q8NCG7 | HEK293T DAGLB membrane lysate, EnzChek fluorogenic substrate | inhibition, % at 5.17 µM | 340,000 compounds, 0.059% hits; in the data active = inhibition above about 34%;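 note: 0% = enzyme with vehicle and 100% = wells lacking enzyme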
Target sequence (Q8NCG7 whole entry, looked up): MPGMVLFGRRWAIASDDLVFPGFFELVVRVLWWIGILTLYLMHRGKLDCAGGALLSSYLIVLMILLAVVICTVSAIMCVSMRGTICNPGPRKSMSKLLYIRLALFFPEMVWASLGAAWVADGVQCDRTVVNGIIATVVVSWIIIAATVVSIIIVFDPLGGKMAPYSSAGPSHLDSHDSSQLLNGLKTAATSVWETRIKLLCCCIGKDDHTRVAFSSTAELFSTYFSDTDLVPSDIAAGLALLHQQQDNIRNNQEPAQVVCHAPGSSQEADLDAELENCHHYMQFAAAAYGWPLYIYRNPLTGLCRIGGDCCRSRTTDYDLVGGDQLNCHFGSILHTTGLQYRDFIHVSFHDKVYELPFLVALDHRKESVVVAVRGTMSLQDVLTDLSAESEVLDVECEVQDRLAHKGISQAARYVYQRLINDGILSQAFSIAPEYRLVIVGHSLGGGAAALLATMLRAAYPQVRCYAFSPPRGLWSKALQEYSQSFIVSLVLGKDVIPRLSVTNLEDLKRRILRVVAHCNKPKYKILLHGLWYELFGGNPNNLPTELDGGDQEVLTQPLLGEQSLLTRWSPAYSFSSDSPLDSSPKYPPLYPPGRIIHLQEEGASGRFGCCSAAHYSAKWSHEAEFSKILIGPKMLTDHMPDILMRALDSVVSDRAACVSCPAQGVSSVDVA
GPR7 antag: blocks human GPR7 receptor signaling | P48145 | GPR7-expressing cells, fluorescence antagonist assay | inhibition, % at 4.4 µM | 290,000 compounds, 1.1% hits; in the data active = inhibition above about 16%, passing the limit was not always enough;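 note: cells stimulated with the agonist NPW; 0% = agonist with vehicle and 100% = vehicle without agonist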
* = called active by the depositor; i = inactive; nt = not tested or not shown.

SMILES | TAAR1 antagonist | MPTP inh | TAAR1 agonist | DAGLB inhibitor | GPR7 antag
CC(C)(C)c1ccc(C(=O)Nc2cccc(-n3cnnn3)c2)cc1 | 58* | 3 | 6 | 1 | 2
CC(C)(C)OC(=O)N1CCCC(C(=O)Nc2cccc(C(=O)NCCCCc3ccccc3)c2)C1 (centres undefined) | 56* | 2 | 12 | -9 | nt
N=c1sccn1CC(=O)Nc1cc(Cl)ccc1Oc1ccccc1 | nt | 9 | nt | -3 | 14
COc1ccc(C(C)(O)c2nc(-c3ccc(OC)nc3)cs2)cc1 (centres undefined) | -3 | 1 | 2 | nt | nt
CCOc1ccc(N/C(SCc2cccc([N+](=O)[O-])c2)=C(/C#N)C(N)=O)cc1 | -28 | 2 | 0 | 1 | -8
COc1cc2oc(=O)ccc2cc1[C@@H](O)[C@@H]1OC(C)(C)OC1(C)C | -9 | -1 | 11 | -3 | nt
O=C(Cn1cnc2sc(-c3ccccc3)cc2c1=O)NCCc1ccccc1 | 8 | -1 | 39* | -1 | -11
O=C(COc1ccccc1)NC(=S)Nc1cccc2c(O)cccc12 | 12 | 1 | 42* | -3 | nt
O=C(c1ncn(Cc2ccccc2)c1C(=O)N1CCc2ccccc2C1)N1CCc2ccccc2C1 | 45 | 0 | 41* | -1 | nt
O=C(NCc1ccccc1)[C@@H]1CCCN1C(=O)[C@H]1CCCN1C(=O)c1c(F)cccc1F | -11 | nt | 1 | nt | nt
CCc1ccc(CNC(=O)CCC(=O)n2ncc3cc(C)ccc32)cc1 | 12 | 1 | 47* | -7 | 3
Cc1cc(OCC(=O)OCC(=O)N2c3ccccc3NC(=O)C2(C)C)ccc1Cl | 70* | -1 | 8 | -2 | nt
CC1=NN(c2ccccc2)C(=O)/C1=C\N1CC(C)OC(C)C1 (centres undefined) | 70* | -2 | 98* | -1 | -6
CC(C)C[C@@H](CN1CCC[C@@H]1CN1C(=O)C(=O)NC[C@@H]1Cc1ccccc1)N1C[C@H](Cc2ccccc2)N(CC2CCCCC2)C(=O)C1=O | -12 | -2 | 0 | nt | nt
CCCOc1ccc(-c2c(C(=O)N/N=C/C3CCCCC3)nnn2-c2nonc2N)cc1 | -25 | -1 | 11 | 0 | -15
COC(=O)c1cc2c(c3c4ccccc4n(S(=O)(=O)c4cccc(C)c4)c13)C(=O)N(Cc1ccc(N(C)C)cc1)C2 | -1 | nt | 0 | nt | nt
O=c1ccc2c(-c3ccccc3)c3ccc(O)cc3oc-2c1 | 105* | 3 | 673* | i | 23
O=C1N[C@@H](Cc2c[nH]c3ccccc23)COC(=O)[C@@H](Cc2ccc(F)cc2)C/C=C\C[C@H]1CC(=O)N(CCO)Cc1ccccc1 | 55* | 1 | 10 | -7 | nt
O=C(Nc1ccc(Cc2ccncc2)cc1)c1ccc(S(=O)(=O)N2CCCC2)cc1 | 57* | 0 | 22 | 1 | 11
CN(CC(=O)Nc1ccc(F)c(F)c1F)C(=O)c1cc(-c2ccncc2)nc2ccccc12 | 36 | -2 | 18 | 2 | nt
COc1cccc(-c2c(C(=O)N/N=C/c3ccc(C)o3)nnn2-c2nonc2N)c1 | 27 | 0 | 42* | -3 | 0
O=C(NCc1n[nH]c(=O)c2ccccc12)C1CC(=O)N(c2ccc(Cl)cc2)C1 (centres undefined) | -14 | -1 | -1 | 2 | nt
O=C(O)c1ccc(-c2nc(-c3ccccc3)c(-c3cccs3)[nH]2)cc1 | -2 | 0 | 3 | 0 | -13
Nc1ccn([C@@H]2O[C@H](C(=O)NCC(=O)N3CCOCC3)[C@@H](O)[C@H]2O)c(=O)n1 | 7 | nt | 0 | nt | nt
CN1CCc2c(n(CC(O)CNCc3ccccc3)c3ccccc23)C1=O (centres undefined) | 9 | -1 | 4 | -1 | -5
SMILES | TAAR1 antagonist | MPTP inh | TAAR1 agonist | DAGLB inhibitor | GPR7 antag
COc1ccc(S(=O)(=O)N(C)C[C@H]2OCc3cnnn3CCCC(=O)N([C@@H](C)CO)C[C@H]2C)cc1 | 2 | -2 | 0 | 2 | nt
COC(=O)C1=C(C)N(Cc2ccccc2C(F)(F)F)C(=NCc2cc(OC)c(OC)c(OC)c2)NC1CCc1ccccc1 (centres undefined) | 6 | nt | 18 | nt | nt
O=C(O)[C@H](Cc1ccccc1)NC(=O)[C@H]1O[C@@H](n2ccc(=O)[nH]c2=O)[C@H](O)[C@@H]1O | 4 | nt | 2 | nt | nt
c1nc2sc3c(c2c2nnnn12)CCCC3 | -13 | -1 | 11 | 1 | 18*
Nc1nonc1N/N=C\c1ccccc1 | -22 | 6 | 41* | 0 | -8
FC(F)(F)c1ccc(Cl)c(CN2CCN(c3ncc(Cc4ccccc4)cn3)CC2)c1 | -29 | nt | -1 | nt | nt
CC12CCC(=O)N1C(C(=O)OCc1c(Cl)cccc1Cl)CS2 (centres undefined) | -12 | 1 | 0 | -2 | -9
CC(C)(C)c1ccc(C(=O)Nc2ccccc2NC(=O)c2ccco2)cc1 | 49* | -2 | 6 | -4 | -7
O=C1/C(=C\c2ccc(Cl)c(Cl)c2)CN(C(=O)CCN2CCOCC2)C/C1=C/c1ccc(Cl)c(Cl)c1 | 57* | -3 | 12 | 1 | nt
Cc1ccsc1CNCc1cc(Cl)ccc1O | 8 | 2 | 21 | -13 | nt
Clc1ccc2nc(C3CCN(Cc4ccccc4)CC3)[nH]c2c1 | 1 | -1 | 12 | 0 | -6
COc1ccc(CCNC(=O)c2cc(C(=O)c3cc(C)ccc3O)cn(CCc3ccc(OC)cc3)c2=O)cc1 | 54* | 2 | 4 | -2 | 1
COc1ccc(CNC(=O)C2CCN(c3cc(C(=O)Nc4cccc(OC)c4)ccn3)CC2)cc1 | 49* | 0 | 3 | -1 | -9
O=C(Nc1nc2c(F)cc(F)cc2s1)C1CCN(C(=O)c2ccc(F)cc2)CC1 | -25 | 0 | 2 | 2 | nt
COc1ccc(CNC(=O)O[C@]23C[C@H]4C(=O)N(c5ccccc5)C(=O)[C@H]4C[C@@]2(O)CN(S(=O)(=O)c2ccc(C)cc2)C3)cc1OC | -9 | -3 | 2 | 2 | nt
CCn1c(SCc2ccc(C(=O)Nc3cc(C)cc(C)c3)cc2)nnc1-c1ccncc1 | 59* | 0 | 22 | -1 | 2
O=C(O)c1ccc(N2C(=O)/C(=C/C=C/c3ccccc3)SC2=S)cc1 | 5 | 1 | 2 | 1 | -5
COC(=O)[C@]1(C)CCC[C@@]2(C)C3CC[C@]4(OC(C)=O)C[C@@]3(CCC21)CC4=O (some centres undefined) | 51* | 0 | 14 | -12 | nt
NS(=O)(=O)c1ccc(CCNC(=O)c2cc(-c3ccccc3)nc3ccccc23)cc1 | 45 | 1 | 7 | 0 | -10
CN(C(=O)c1ccc(NC(=O)Cc2cccc(NC(=O)C3CCN(C(=O)CCc4ccccc4)CC3)c2)cc1)C1CC1 | -22 | nt | 2 | nt | nt
COC(=O)C1=C(C)N(Cc2ccccc2)C(=S)NC1c1cccc(Br)c1 (centres undefined) | 43 | nt | -2 | nt | nt
COC(=O)[C@]12CCCCC=C1N(Cc1ccccc1)C(=O)[C@H](CC(=O)N1CCCC1)C2 | 56* | 1 | 13 | nt | nt
O=C(NCC(c1ccco1)N1CCCC1)c1ccc(S(=O)(=O)Nc2ccc(F)cc2)cc1 (centres undefined) | -7 | 2 | 40* | 1 | nt
CCOc1cccc(-c2c(C(=O)N/N=C/c3sccc3C)nnn2-c2nonc2N)c1 | -4 | -2 | 31 | -5 | -7
NS(=O)(=O)c1cc(C(=O)Nc2ccc3c(c2)CCC3)ccc1Cl | 0 | -1 | -2 | -6 | -13
Cc1cccc(NC(=O)c2ccc(N(C)C3CCCCC3)c([N+](=O)[O-])c2)n1 | 63* | 1 | 8 | 3 | -4
